How the values were obtained:
Histamine H1 receptor [1] = molecular target: T1, Histamine H1 receptor (Cavia porcellus, UniProt P31389); test: Binding affinity against H1 receptor of guinea pig by the displacement of [3H]mepyramine, bound to membranes of CHO cells; assay type: cell membranes
In short: (§1)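 Displacement of [3H]mepyramine from membranes of CHO cells expressing guinea pig H1 receptors. At least three independent experiments, each performed in triplicate.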

Histamine H2 receptor [2] = molecular target: T2, Histamine H2 receptor (Homo sapiens, UniProt P25021); test: Binding affinity against human H2 receptor by the displacement of [125I]iodoaminopotentidine, bound to membranes of CHO cells.; assay type: cell membranes
Histamine H3 receptor [3] = molecular target: T3, Histamine H3 receptor (Cavia porcellus, UniProt Q9JI35); test: Tested in vitro for antagonist activity against H3 receptor of guinea pig jejunum.; assay type: functional, tissue-based; conditions: read-out: pA2 (converted)
In short: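 Isolated guinea pig jejunum segments were electrically stimulated, giving twitches from endogenous acetylcholine release. Antagonism was tested against cumulative (R)-α-methylhistamine concentration–response curves, using at least three antagonist concentrations. pA2 was the negative log of the Schild plot abscissal intercept. Tissues came from at least four animals, tested in triplicate; Student's t-test, p < 0.05.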

[4] = molecular target: Histamine H3 receptor (Cavia porcellus) (UniProt Q9JI35); conditions: Jejunum
[5] = molecular target: Histamine H3 receptor (Cavia porcellus) (UniProt Q9JI35); conditions: Ileum
Histamine H3 receptor [6] = molecular target: T3, Histamine H3 receptor; test: pA2 values against H3 receptor of guinea pig ileum were determined.; assay type: tissue-based; conditions: read-out: pA2 (converted)
Histamine H3 receptor [7] = molecular target: T3, Histamine H3 receptor; test: pD2 values against H3 receptor of guinea pig jejunum were determined.; assay type: tissue-based
In short: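 Isolated guinea pig jejunum segments, electrically stimulated so that endogenous acetylcholine release evokes contractile twitches. Cumulative concentrations of the compound were added, and the concentration-dependent inhibition of the evoked twitches gave a concentration–response curve. Tissue from at least four animals was used, each tested in triplicate. Student's t-test, with p < 0.05 taken as significant.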

Histamine H1 receptor [8] = molecular target: T1, Histamine H1 receptor; test: Binding affinity for H1 receptor of guinea pig by the displacement of [3H]mepyramine, bound to membranes of CHO cells; assay type: cell membranes; in short: as §1
Histamine H2 receptor [9] = molecular target: T2, Histamine H2 receptor; test: Binding affinity against human H2 receptor by the displacement of [125I]iodoaminopotentidine bound to membranes of CHO cells.; assay type: cell membranes
In short: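 Displacement of [125I]iodoaminopotentidine from membranes of CHO cells expressing human H2 receptors. At least three independent experiments, each performed in triplicate.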

T3 sequence (Q9JI35 whole entry): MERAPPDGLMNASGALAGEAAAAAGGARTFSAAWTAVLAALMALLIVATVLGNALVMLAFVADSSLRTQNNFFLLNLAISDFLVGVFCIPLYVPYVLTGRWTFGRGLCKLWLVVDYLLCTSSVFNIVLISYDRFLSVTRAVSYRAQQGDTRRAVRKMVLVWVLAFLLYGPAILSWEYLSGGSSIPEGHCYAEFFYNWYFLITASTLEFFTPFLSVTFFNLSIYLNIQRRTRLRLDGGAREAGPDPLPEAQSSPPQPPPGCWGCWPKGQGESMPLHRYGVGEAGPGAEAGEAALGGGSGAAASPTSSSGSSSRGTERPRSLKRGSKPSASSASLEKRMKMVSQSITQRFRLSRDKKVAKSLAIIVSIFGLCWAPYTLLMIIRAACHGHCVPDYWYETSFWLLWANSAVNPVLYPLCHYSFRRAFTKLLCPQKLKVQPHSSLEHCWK
T1 sequence (P31389 whole entry): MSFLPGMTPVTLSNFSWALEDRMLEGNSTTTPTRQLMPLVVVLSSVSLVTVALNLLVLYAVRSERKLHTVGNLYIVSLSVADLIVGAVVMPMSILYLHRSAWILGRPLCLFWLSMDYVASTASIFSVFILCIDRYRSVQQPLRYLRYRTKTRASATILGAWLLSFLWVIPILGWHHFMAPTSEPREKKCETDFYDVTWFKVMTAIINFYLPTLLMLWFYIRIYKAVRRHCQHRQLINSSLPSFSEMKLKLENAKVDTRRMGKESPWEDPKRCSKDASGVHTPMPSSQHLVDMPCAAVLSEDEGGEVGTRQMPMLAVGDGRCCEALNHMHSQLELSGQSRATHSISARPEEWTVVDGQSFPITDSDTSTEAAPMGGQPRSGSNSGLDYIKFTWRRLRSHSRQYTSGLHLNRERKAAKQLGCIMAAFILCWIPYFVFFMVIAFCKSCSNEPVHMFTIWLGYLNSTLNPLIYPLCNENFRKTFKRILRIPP
T2 sequence (P25021 whole entry): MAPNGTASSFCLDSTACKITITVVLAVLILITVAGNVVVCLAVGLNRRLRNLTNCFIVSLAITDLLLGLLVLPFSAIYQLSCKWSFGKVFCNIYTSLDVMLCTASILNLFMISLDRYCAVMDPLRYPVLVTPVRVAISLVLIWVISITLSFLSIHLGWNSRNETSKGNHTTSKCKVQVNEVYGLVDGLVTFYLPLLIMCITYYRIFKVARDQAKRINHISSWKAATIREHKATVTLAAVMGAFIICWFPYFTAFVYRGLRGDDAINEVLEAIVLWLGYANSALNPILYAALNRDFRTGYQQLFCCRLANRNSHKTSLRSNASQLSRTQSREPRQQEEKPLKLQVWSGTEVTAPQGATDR
Chain of Histamine H3 receptor (Cavia porcellus) (Q9JI35 whole entry): as the sequence (Q9JI35 whole entry) above

| Ki (Histamine H1 receptor [1]) [µM] | Ki (Histamine H2 receptor [2]) [µM] | Kb (Histamine H3 receptor [3]) [µM] | SMILES | also measured |
| --- | --- | --- | --- | --- |
| 126 | 200 | 0.0158 | NCCCCCCc1cnc[nH]1 | – |
| – | – | – | NCCc1c[nH]cn1 | pD2 [4]: 6.2 |
| > 1000 | > 1000 | > 1000 | NCc1c[nH]cn1 | – |
| – | – | – | N=C(N)SCCc1c[nH]cn1 | pD2 [5]: 8.1 |
| – | – | – | N=C(N)SCCCc1c[nH]cn1 | Kb (Histamine H3 receptor [6]): 0.01 µM |
| 126 | 251 | 0.00398 | NCCCCCc1c[nH]cn1 [IMPENTAMINE] | – |
| 0.631 | 20 | 1 | NCCCCCCCCCCc1c[nH]cn1 | – |
| 2.51 | 31.6 | 1 | NCCCCCCCCc1cnc[nH]1 | – |
| > 1000 | > 1000 | 1.26 | NCCCc1c[nH]cn1 [HOMOHISTAMINE] | – |
| – | – | – | C[C@@H](N)Cc1c[nH]cn1 | pD2 (Histamine H3 receptor [7]): 7.8 |
| – | – | 0.02 | NCCCCc1c[nH]cn1 [IMBUTAMINE] | Ki (Histamine H1 receptor [8]): 398 µM; Ki (Histamine H2 receptor [9]): 794 µM |
